Experimental data: ChEMBL document CHEMBL4680072, “Synthesis and evaluation of a radioiodinated 4,6-diaryl-3-cyano-2-pyridinone derivative as a survivin targeting SPECT probe for tumor imaging” (Bioorg Med Chem Lett, 2016)

Columns and labels:
[1] = Biodistribution in spleen of BALB/c nu/nu mouse xenografted with human MDA-MB-231 cells at 7.4 kBq, iv using [125I] labeled compound measured after 180 mins by gamma counter method; format: ADME, organism-based; conditions: in vivo, 3 h
How it was run: (§1)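 Radioactivity in each excised tissue is expressed as percent injected dose per gram (% ID/g). Each value is the mean (SD) of three tumor-bearing mice per time point (n = 3).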

[2] = Biodistribution in liver of BALB/c nu/nu mouse xenografted with human MDA-MB-231 cells at 7.4 kBq, iv using [125I] labeled compound measured after 60 mins by gamma counter method; format: ADME, organism-based; conditions: in vivo, 1 h; how it was run: as §1
[3] = Biodistribution in blood of BALB/c nu/nu mouse xenografted with human MDA-MB-231 cells at 7.4 kBq, iv using [125I] labeled compound measured after 30 mins by gamma counter method; format: ADME, organism-based; conditions: in vivo, 0.5 h; how it was run: as §1
[4] = Biodistribution in muscle of BALB/c nu/nu mouse xenografted with human MDA-MB-231 cells at 7.4 kBq, iv using [125I] labeled compound measured after 60 mins by gamma counter method; format: ADME, organism-based, Muscle tissue; conditions: in vivo, 1 h; how it was run: as §1
[5] = Biodistribution in brain of BALB/c nu/nu mouse xenografted with human MDA-MB-231 cells at 7.4 kBq, iv using [125I] labeled compound measured after 30 mins by gamma counter method; format: ADME, organism-based; conditions: in vivo, 0.5 h; how it was run: as §1
[6] = Biodistribution in spleen of BALB/c nu/nu mouse xenografted with human MDA-MB-231 cells at 7.4 kBq, iv using [125I] labeled compound measured after 60 mins by gamma counter method; format: ADME, organism-based; conditions: in vivo, 1 h; how it was run: as §1
[7] = Biodistribution in muscle of BALB/c nu/nu mouse xenografted with human MDA-MB-231 cells at 7.4 kBq, iv using [125I] labeled compound measured after 180 mins by gamma counter method; format: ADME, organism-based, Muscle tissue; conditions: in vivo, 3 h; how it was run: as §1
[8] = Biodistribution in tumor of BALB/c nu/nu mouse xenografted with human MDA-MB-231 cells at 7.4 kBq, iv using [125I] labeled compound measured after 180 mins by gamma counter method; format: ADME, organism-based, Neoplasm; conditions: in vivo, 3 h; how it was run: as §1
[9] = Biodistribution in intestine of BALB/c nu/nu mouse xenografted with human MDA-MB-231 cells at 7.4 kBq, iv using [125I] labeled compound measured after 180 mins by gamma counter method; format: ADME, organism-based; conditions: in vivo, 3 h; how it was run: as §1
[10] = Biodistribution in intestine of BALB/c nu/nu mouse xenografted with human MDA-MB-231 cells at 7.4 kBq, iv using [125I] labeled compound measured after 60 mins by gamma counter method; format: ADME, organism-based; conditions: in vivo, 1 h; how it was run: as §1
[11] = Biodistribution in blood of BALB/c nu/nu mouse xenografted with human MDA-MB-231 cells at 7.4 kBq, iv using [125I] labeled compound measured after 180 mins by gamma counter method; format: ADME, organism-based; conditions: in vivo, 3 h; how it was run: as §1
[12] = Biodistribution in intestine of BALB/c nu/nu mouse xenografted with human MDA-MB-231 cells at 7.4 kBq, iv using [125I] labeled compound measured after 30 mins by gamma counter method; format: ADME, organism-based; conditions: in vivo, 0.5 h; how it was run: as §1
[13] = Biodistribution in lung of BALB/c nu/nu mouse xenografted with human MDA-MB-231 cells at 7.4 kBq, iv using [125I] labeled compound measured after 30 mins by gamma counter method; format: ADME, organism-based; conditions: in vivo, 0.5 h; how it was run: as §1
[14] = Biodistribution in pancreas of BALB/c nu/nu mouse xenografted with human MDA-MB-231 cells at 7.4 kBq, iv using [125I] labeled compound measured after 60 mins by gamma counter method; format: ADME, organism-based; conditions: in vivo, 1 h; how it was run: as §1
[15] = Biodistribution in kidney of BALB/c nu/nu mouse xenografted with human MDA-MB-231 cells at 7.4 kBq, iv using [125I] labeled compound measured after 180 mins by gamma counter method; format: ADME, organism-based; conditions: in vivo, 3 h; how it was run: as §1
[16] = Biodistribution in pancreas of BALB/c nu/nu mouse xenografted with human MDA-MB-231 cells at 7.4 kBq, iv using [125I] labeled compound measured after 180 mins by gamma counter method; format: ADME, organism-based; conditions: in vivo, 3 h; how it was run: as §1
[17] = Biodistribution in blood of BALB/c nu/nu mouse xenografted with human MDA-MB-231 cells at 7.4 kBq, iv using [125I] labeled compound measured after 60 mins by gamma counter method; format: ADME, organism-based; conditions: in vivo, 1 h; how it was run: as §1
[18] = Biodistribution in stomach of BALB/c nu/nu mouse xenografted with human MDA-MB-231 cells at 7.4 kBq, iv using [125I] labeled compound measured after 60 mins by gamma counter method; format: ADME, organism-based; conditions: in vivo, 1 h; how it was run: as §1
[19] = Biodistribution in liver of BALB/c nu/nu mouse xenografted with human MDA-MB-231 cells at 7.4 kBq, iv using [125I] labeled compound measured after 30 mins by gamma counter method; format: ADME, organism-based; conditions: in vivo, 0.5 h; how it was run: as §1
[20] = Biodistribution in brain of BALB/c nu/nu mouse xenografted with human MDA-MB-231 cells at 7.4 kBq, iv using [125I] labeled compound measured after 60 mins by gamma counter method; format: ADME, organism-based; conditions: in vivo, 1 h; how it was run: as §1
[21] = Biodistribution in tumor of BALB/c nu/nu mouse xenografted with human MDA-MB-231 cells at 7.4 kBq, iv using [125I] labeled compound measured after 30 mins by gamma counter method; format: ADME, organism-based, Neoplasm; conditions: in vivo, 0.5 h; how it was run: as §1
[22] = Biodistribution in tumor of BALB/c nu/nu mouse xenografted with human MDA-MB-231 cells at 7.4 kBq, iv using [125I] labeled compound measured after 60 mins by gamma counter method; format: ADME, organism-based, Neoplasm; conditions: in vivo, 1 h; how it was run: as §1
[23] = Biodistribution in stomach of BALB/c nu/nu mouse xenografted with human MDA-MB-231 cells at 7.4 kBq, iv using [125I] labeled compound measured after 30 mins by gamma counter method; format: ADME, organism-based; conditions: in vivo, 0.5 h; how it was run: as §1
[24] = Biodistribution in pancreas of BALB/c nu/nu mouse xenografted with human MDA-MB-231 cells at 7.4 kBq, iv using [125I] labeled compound measured after 30 mins by gamma counter method; format: ADME, organism-based; conditions: in vivo, 0.5 h; how it was run: as §1
[25] = Biodistribution in kidney of BALB/c nu/nu mouse xenografted with human MDA-MB-231 cells at 7.4 kBq, iv using [125I] labeled compound measured after 30 mins by gamma counter method; format: ADME, organism-based; conditions: in vivo, 0.5 h; how it was run: as §1
[26] = Biodistribution in stomach of BALB/c nu/nu mouse xenografted with human MDA-MB-231 cells at 7.4 kBq, iv using [125I] labeled compound measured after 180 mins by gamma counter method; format: ADME, organism-based; conditions: in vivo, 3 h; how it was run: as §1
[27] = Biodistribution in lung of BALB/c nu/nu mouse xenografted with human MDA-MB-231 cells at 7.4 kBq, iv using [125I] labeled compound measured after 60 mins by gamma counter method; format: ADME, organism-based; conditions: in vivo, 1 h; how it was run: as §1
[28] = Biodistribution in brain of BALB/c nu/nu mouse xenografted with human MDA-MB-231 cells at 7.4 kBq, iv using [125I] labeled compound measured after 180 mins by gamma counter method; format: ADME, organism-based; conditions: in vivo, 3 h; how it was run: as §1
[29] = Biodistribution in kidney of BALB/c nu/nu mouse xenografted with human MDA-MB-231 cells at 7.4 kBq, iv using [125I] labeled compound measured after 60 mins by gamma counter method; format: ADME, organism-based; conditions: in vivo, 1 h; how it was run: as §1
[30] = Biodistribution in heart of BALB/c nu/nu mouse xenografted with human MDA-MB-231 cells at 7.4 kBq, iv using [125I] labeled compound measured after 180 mins by gamma counter method; format: ADME, organism-based; conditions: in vivo, 3 h; how it was run: as §1
[31] = Biodistribution in lung of BALB/c nu/nu mouse xenografted with human MDA-MB-231 cells at 7.4 kBq, iv using [125I] labeled compound measured after 180 mins by gamma counter method; format: ADME, organism-based; conditions: in vivo, 3 h; how it was run: as §1
[32] = Biodistribution in muscle of BALB/c nu/nu mouse xenografted with human MDA-MB-231 cells at 7.4 kBq, iv using [125I] labeled compound measured after 30 mins by gamma counter method; format: ADME, organism-based, Muscle tissue; conditions: in vivo, 0.5 h; how it was run: as §1
[33] = Biodistribution in liver of BALB/c nu/nu mouse xenografted with human MDA-MB-231 cells at 7.4 kBq, iv using [125I] labeled compound measured after 180 mins by gamma counter method; format: ADME, organism-based; conditions: in vivo, 3 h; how it was run: as §1
[34] = Biodistribution in spleen of BALB/c nu/nu mouse xenografted with human MDA-MB-231 cells at 7.4 kBq, iv using [125I] labeled compound measured after 30 mins by gamma counter method; format: ADME, organism-based; conditions: in vivo, 0.5 h; how it was run: as §1
[35] = Biodistribution in heart of BALB/c nu/nu mouse xenografted with human MDA-MB-231 cells at 7.4 kBq, iv using [125I] labeled compound measured after 60 mins by gamma counter method; format: ADME, organism-based; conditions: in vivo, 1 h; how it was run: as §1
[36] = Biodistribution in heart of BALB/c nu/nu mouse xenografted with human MDA-MB-231 cells at 7.4 kBq, iv using [125I] labeled compound measured after 30 mins by gamma counter method; format: ADME, organism-based; conditions: in vivo, 0.5 h; how it was run: as §1

Drug uptake [1]: 0.71 % ID/g
Drug uptake [2]: 10.01 % ID/g
Drug uptake [3]: 1.36 % ID/g
Drug uptake [4]: 0.29 % ID/g
Drug uptake [5]: 0.07 % ID/g
Drug uptake [6]: 1.1 % ID/g
Drug uptake [7]: 0.33 % ID/g
Drug uptake [8]: 0.65 % ID/g
Drug uptake [9]: 21.5 % ID/g
Drug uptake [10]: 25.3 % ID/g
Drug uptake [11]: 0.99 % ID/g
Drug uptake [12]: 10.1 % ID/g
Drug uptake [13]: 2.25 % ID/g
Drug uptake [14]: 0.55 % ID/g
Drug uptake [15]: 1.22 % ID/g
Drug uptake [16]: 0.61 % ID/g
Drug uptake [17]: 0.72 % ID/g
Drug uptake [18]: 5.33 % ID/g
Drug uptake [19]: 16.3 % ID/g
Drug uptake [20]: 0.06 % ID/g
Drug uptake [21]: 0.51 % ID/g
Drug uptake [22]: 0.63 % ID/g
Drug uptake [23]: 3.54 % ID/g
Drug uptake [24]: 2.22 % ID/g
Drug uptake [25]: 3.02 % ID/g
Drug uptake [26]: 6.21 % ID/g
Drug uptake [27]: 1.43 % ID/g
Drug uptake [28]: 0.05 % ID/g
Drug uptake [29]: 1.5 % ID/g
Drug uptake [30]: 0.51 % ID/g
Drug uptake [31]: 1.35 % ID/g
Drug uptake [32]: 0.42 % ID/g
Drug uptake [33]: 5.68 % ID/g
Drug uptake [34]: 2.27 % ID/g
Drug uptake [35]: 0.53 % ID/g
Drug uptake [36]: 0.84 % ID/g
Compound: CCCN1CCC(C(=O)N(C)Cc2cc(Cl)cc(-c3cc(-c4cc(C(F)(F)F)ccc4[125I])c(C#N)c(=O)[nH]3)c2O)CC1
